The source made the active and inactive calls. No cut-off for these calls is given here. Where only a bound is given, the exact number is not on record here.

Assay [1] has as its system Nucleic Acid. Briefly: Stabilization of human G4-telomeric quadruplex assessed as melting temperature by FRET assay. The assay is classed as nucleic-acid assay. In short, it runs like this:
(§1)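 FRET melting of FAM/TAMRA dual-labelled oligonucleotides, annealed at 90°C in 60 mM K+ cacodylate buffer pH 7.4. Final conditions: 200 nM DNA and 500 nM ligand. Fluorescence read at 0.5°C steps from 30 to 100°C, ramping 1°C/min, with excitation 450–495 nm and emission 515–545 nm. Tm taken as the derivative maximum; ΔTm given relative to ligand-free control.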

Assay [2] relates to Nucleic Acid. As to the kind of experiment: Stabilization of synthetic duplex DNA assessed as melting temperature by FRET assay. The class given is nucleic-acid assay. In short, it runs like this: as §1
The subject of assay [3] is Nucleic Acid. Briefly: Stabilization of human G4-KIT1 DNA quadruplex assessed as melting temperature by FRET assay. The class given is nucleic-acid assay. In short, it runs like this:
as §1

Assay [4] has as its system Nucleic Acid. Briefly: Stabilization of human G4-KIT2 DNA quadruplex assessed as melting temperature by FRET assay. The class given is nucleic-acid assay. In short, it runs like this: as §1
Assay [5] is described as follows: Antiproliferative activity against human GIST882 cells after 96 hrs by SRB assay. The assay is classed as functional, cell-based. The note with it: GIST882, 96 h. In short, it runs like this: (§2)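 Sulforhodamine B assay after 96 hr continuous drug exposure; IC50 in μM taken as the mean of triplicate experiments. GIST882 cells were kept in RPMI 1640 with 15% FBS. HT-29 and MCF-7 were kept in DMEM with 10% FBS, and HGC-27 in MEM with 10% FBS.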
(Sulforhodamine B stains cellular protein and so reports cell mass.)

The subject of assay [6] is HGC-27. Briefly: Antiproliferative activity against human HGC27 cells after 96 hrs by SRB assay. The assay is classed as functional, cell-based. The note with it: HGC-27, 96 h. In short, it runs like this: as §2
Assay [7] relates to HT-29. As to the kind of experiment: Antiproliferative activity against human HT-29 cells after 96 hrs by SRB assay. The note with it: HT-29, 96 h. The assay is classed as functional, cell-based. In short, it runs like this:
as §2

In assay [8] the test system is MCF7. Briefly: Antiproliferative activity against human MCF7 cells after 96 hrs by SRB assay. As to conditions: MCF7, 96 h. The class given is functional, cell-based. In short, it runs like this:
as §2

The subject of assay [9] is GIST882. Briefly: Cytotoxicity against human GIST882 cells assessed as effect on cell viability after 3 to 6 days by luciferase based luminescence assay. The class given is functional. In short, it runs like this:
(§3)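 CellTiter-Glo luciferase/ATP luminescence viability read-out. Cells plated at 10,000–30,000 per well and grown overnight in serum-containing medium, then dosed for 3 to 6 days alongside a water-solvent control. Signal normalized to control; each point in triplicate. GIST882, GISTT1 and LMS04 were grown in RPMI 1640 with 15% FBS. GIST48 and GIST48B were grown in F10 with 15% FBS, mito+ serum extender and bovine pituitary extract.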

For assay [10], the system named is GISTT1. Briefly: Cytotoxicity against human GISTT1 cells assessed as effect on cell viability after 3 to 6 days by luciferase based luminescence assay. The assay is classed as functional. In short, it runs like this: as §3
The subject of assay [11] is GIST48B. As to the kind of experiment: Cytotoxicity against human GIST48B cells assessed as effect on cell viability after 3 to 6 days by luciferase based luminescence assay. The class given is functional. In short, it runs like this: as §3
The species named for assay [12] is Homo sapiens. As to the kind of experiment: Cytotoxicity against human LMSO4 cells assessed as effect on cell viability after 3 to 6 days by luciferase based luminescence assay. The class given is functional. In short, it runs like this: as §3
The target of assay [13] is Mast/stem cell growth factor receptor Kit (Homo sapiens) (UniProt P10721). Briefly: Reduction in KIT mRNA expression in human GIST882 cells after 24 hrs. The assay is classed as functional, cell-based. In short, it runs like this:
(§4)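 GIST882 cells (1×10^6) exposed to drug for 24 hr. Total RNA extracted, and 250 ng used for one-step RT-PCR of KIT, MYC, hTERT and N-RAS. Band levels normalized to GAPDH and to untreated control.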

Assay [14] has the same target. As to the kind of experiment: Reduction in KIT mRNA expression in human GIST882 cells at 1 uM after 24 hrs relative to GAPDH level. Details: scale not given: the % may be the effect or the level left. The assay is classed as functional, cell-based. In short, it runs like this: as §4
The nature of assay [15]: Reduction in MYC mRNA expression in human GIST882 cells after 24 hrs. The class given is functional, cell-based. On the set-up: scale not given: the % may be the effect or the level left. In short, it runs like this:
as §4

Assay [16] is described as follows: Reduction in N-RAS mRNA expression in human GIST882 cells after 24 hrs. The class given is functional, cell-based. In short, it runs like this: as §4
The nature of assay [17]: Reduction in telomerase mRNA expression in human GIST882 cells after 24 hrs. The class given is functional, cell-based. In short, it runs like this:
as §4

The target of assay [18] is Mast/stem cell growth factor receptor Kit (Homo sapiens) (UniProt P10721). As to the kind of experiment: Reduction in KIT protein expression in human GIST882 cells at 1 uM after 24 hrs by Western blot. The class given is functional, cell-based. In short, it runs like this: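 GIST882 cells treated for 24 hr, compound at 0.5 or 1 μM and imatinib at 5 or 10 μM. Lysate protein measured by Bradford, then electrophoresis and immunoblotting for total KIT with an actin loading control.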

In assay [19] the target is Telomerase reverse transcriptase (Homo sapiens) (UniProt O14746). As to the kind of experiment: Inhibition of telomerase in human GIST882 cells at 0.5 uM by TRAP-LIG assay. The assay is classed as cell-based. In short, it runs like this: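 TRAP-LIG assay on GIST882 cells treated for one week. Cell protein extract in CHAPS lysis buffer was elongated with TS primer in TRAP buffer at 30°C for 10 min, then purified. A second PCR with ACX/TS primers ran 35 cycles. Products were run on 12% PAGE and stained with SYBR green. Ladder intensity was normalized to an untreated-protein positive control after negative-control background subtraction.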

Assay [20] has as its system GIST882. As to the kind of experiment: Antiproliferative activity against human GIST882 cells at 0.1 uM after 2 weeks. The assay is classed as functional, cell-based. In short, it runs like this: (§5)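 Long-term proliferation of GIST882 cells under continuous exposure for three weeks at 0.1, 0.25 or 0.5 μM. Growth followed as cumulative population doublings relative to an untreated control arm.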

Assay [21] deals with GIST882. As to the kind of experiment: Antiproliferative activity against human GIST882 cells at 0.25 uM after 1 week. The assay is classed as functional, cell-based. In short, it runs like this: as §5
Assay [22] concerns GIST882. Briefly: Antiproliferative activity against human GIST882 cells at 0.5 uM after 1 week. The assay is classed as functional, cell-based. In short, it runs like this:
as §5

The subject of assay [23] is GIST882. As to the kind of experiment: Cytotoxicity against human GIST882 cells assessed as growth inhibition at 0.25 uM after 1 week. The class given is functional, cell-based. In short, it runs like this: as §5
The subject of assay [24] is GIST882. Briefly: Cytotoxicity against human GIST882 cells assessed as growth inhibition at 0.5 uM after 1 week. The class given is functional, cell-based. In short, it runs like this:
as §5

Assay [25] in a line: Cytotoxicity against human GIST48 cells assessed as effect on cell viability after 3 to 6 days by luciferase based luminescence assay. The class given is functional. In short, it runs like this:
as §3

The target in assay [26] is Mast/stem cell growth factor receptor Kit (Homo sapiens) (UniProt P10721). Briefly: Reduction in KIT protein expression in human GIST882 cells after 24 hrs by Western blot. The class given is functional, cell-based. In short, it runs like this:
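GIST882 cells (RPMI 1640 + 15% FBS) exposed 24 hr to 0.5 or 1 µM test compound, or imatinib at 5 and 10 µM. Lysates protein-quantified by Bradford, then electrophoresed and immunoblotted for total KIT, with actin blot as loading control; vehicle-treated cells as reference.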

Mast/stem cell growth factor receptor Kit (Homo sapiens), sequence (P10721 whole entry): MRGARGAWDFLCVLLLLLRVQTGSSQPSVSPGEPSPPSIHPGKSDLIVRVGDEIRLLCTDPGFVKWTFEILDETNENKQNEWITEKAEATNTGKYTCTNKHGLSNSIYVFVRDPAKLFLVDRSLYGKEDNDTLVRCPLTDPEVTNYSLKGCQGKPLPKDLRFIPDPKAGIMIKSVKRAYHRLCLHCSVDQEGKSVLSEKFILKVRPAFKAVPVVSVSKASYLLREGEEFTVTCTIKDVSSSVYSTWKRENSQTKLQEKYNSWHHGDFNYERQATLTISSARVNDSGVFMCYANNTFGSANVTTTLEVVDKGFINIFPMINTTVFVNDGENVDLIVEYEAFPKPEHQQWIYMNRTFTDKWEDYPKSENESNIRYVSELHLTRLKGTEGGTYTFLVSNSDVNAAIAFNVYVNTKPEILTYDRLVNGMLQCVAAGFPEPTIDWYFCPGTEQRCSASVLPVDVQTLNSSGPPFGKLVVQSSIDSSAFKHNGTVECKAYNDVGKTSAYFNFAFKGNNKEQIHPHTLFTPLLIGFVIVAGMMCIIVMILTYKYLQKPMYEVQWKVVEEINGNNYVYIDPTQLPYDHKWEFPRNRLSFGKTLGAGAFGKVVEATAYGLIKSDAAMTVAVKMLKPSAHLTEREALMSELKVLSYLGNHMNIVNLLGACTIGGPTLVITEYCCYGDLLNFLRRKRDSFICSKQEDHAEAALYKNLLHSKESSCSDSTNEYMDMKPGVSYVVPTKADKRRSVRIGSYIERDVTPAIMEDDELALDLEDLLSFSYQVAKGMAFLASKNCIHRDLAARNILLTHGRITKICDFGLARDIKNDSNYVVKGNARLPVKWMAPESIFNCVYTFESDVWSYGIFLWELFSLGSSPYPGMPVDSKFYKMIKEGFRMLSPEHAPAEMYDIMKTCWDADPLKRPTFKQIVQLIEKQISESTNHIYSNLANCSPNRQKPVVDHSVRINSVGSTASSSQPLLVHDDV
Telomerase reverse transcriptase (Homo sapiens), sequence (O14746 whole entry): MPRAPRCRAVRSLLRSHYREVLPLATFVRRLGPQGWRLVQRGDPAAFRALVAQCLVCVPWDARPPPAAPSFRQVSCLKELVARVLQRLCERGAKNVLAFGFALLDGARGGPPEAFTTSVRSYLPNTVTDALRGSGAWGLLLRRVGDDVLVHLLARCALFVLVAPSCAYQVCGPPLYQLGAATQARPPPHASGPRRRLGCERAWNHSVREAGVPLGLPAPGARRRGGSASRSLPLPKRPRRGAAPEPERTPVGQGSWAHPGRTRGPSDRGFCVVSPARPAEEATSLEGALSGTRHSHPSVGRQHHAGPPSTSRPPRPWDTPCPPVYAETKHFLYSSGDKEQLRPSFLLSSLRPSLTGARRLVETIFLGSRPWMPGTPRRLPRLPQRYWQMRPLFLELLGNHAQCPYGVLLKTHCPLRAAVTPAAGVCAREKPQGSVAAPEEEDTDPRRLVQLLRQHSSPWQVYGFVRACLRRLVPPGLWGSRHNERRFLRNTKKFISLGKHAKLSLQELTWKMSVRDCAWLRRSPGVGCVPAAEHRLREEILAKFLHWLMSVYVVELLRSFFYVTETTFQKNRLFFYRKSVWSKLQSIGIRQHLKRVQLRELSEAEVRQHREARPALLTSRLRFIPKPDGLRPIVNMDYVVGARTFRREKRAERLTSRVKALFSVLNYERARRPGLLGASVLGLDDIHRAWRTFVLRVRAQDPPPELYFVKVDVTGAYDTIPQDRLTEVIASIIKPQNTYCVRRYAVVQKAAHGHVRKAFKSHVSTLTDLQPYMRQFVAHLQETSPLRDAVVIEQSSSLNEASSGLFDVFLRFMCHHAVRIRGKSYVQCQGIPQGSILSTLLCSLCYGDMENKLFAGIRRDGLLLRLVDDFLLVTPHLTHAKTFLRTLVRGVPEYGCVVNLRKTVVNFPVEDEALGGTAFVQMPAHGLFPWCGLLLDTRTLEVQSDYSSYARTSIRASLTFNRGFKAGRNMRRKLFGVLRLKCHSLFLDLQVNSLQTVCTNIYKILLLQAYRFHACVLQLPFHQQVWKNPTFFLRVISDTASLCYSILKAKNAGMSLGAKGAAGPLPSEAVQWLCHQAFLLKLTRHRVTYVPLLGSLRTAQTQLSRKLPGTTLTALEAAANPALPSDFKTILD

For `O=C1c2cc(NCCN3CCCC3)c3c4c(cc(NCCN5CCCC5)c(c24)C(=O)N1CCN1CCCC1)C(=O)N(CCN1CCCC1)C3=O`, the ΔTm worked out at 28.7 °C in assay [1], 5.7 °C in assay [2], 11.2 °C in assay [3] and 29 °C in assay [4]. For the same compound, the IC50 in [5] amounted to 1600 nM; in assay [6], 40 nM; in [7], 30 nM; in assay [8], 20 nM; in assay [25] it was 500 nM. Also, the outcome in assay [9], in assay [10], in [17], in [18], in assay [19] and in [20] was Active. For the same compound, the result in [21], in assay [22], in assay [23] and in assay [24] was Active. Moreover, the outcome in assay [11], in assay [12] and in [16] was inactive. For the same compound, the Activity result in [13] was “Dose-dependent effect”; in assay [14], 90%; in [15], 25%.

Regarding `Cc1ccc(NC(=O)c2ccc(CN3CCN(C)CC3)cc2)cc1Nc1nccc(-c2cccnc2)n1` [IMATINIB], the ΔTm in assay [1] came to 0.2 °C; in assay [2] it was 0.1 °C; in assay [3], 0.2 °C; in assay [4], 0.2 °C. Besides, the IC50 turned out to be 1700 nM in [5]; 2400 nM in [6]; 60 nM in assay [7]; 11500 nM in assay [8]; 18700 nM in assay [25]. Moreover, in assay [13], the result was inactive.

Consider `C[n+]1ccc(-c2c3nc(c(-c4cc[n+](C)cc4)c4ccc([nH]4)c(-c4cc[n+](C)cc4)c4ccc([nH]4)c(-c4cc[n+](C)cc4)c4nc2C=C4)C=C3)cc1` [TMPYP4], for which the ΔTm in assay [1] was 27.8 °C; in assay [2], 8.7 °C; in [3], 11.1 °C; in assay [4], 21.6 °C. In addition, the IC50 in assay [5] was 13200 nM; in [6], 2700 nM; in [7] it was 4500 nM; in assay [8], 6100 nM. For the same compound, the outcome in assay [13] and in [26] was inactive.

Turning to `CN(C)c1ccc(Nc2c3ccc(NC(=O)CCN4CCCC4)cc3nc3cc(NC(=O)CCN4CCCC4)ccc23)cc1`, the ΔTm in assay [1] worked out at 21.6 °C; in assay [2], 7.2 °C; in [3], 6.5 °C; in assay [4] it was 18.5 °C. In addition, the IC50 is greater than 25000 nM in assay [5], 2600 nM in assay [6], 2700 nM in [7] and 2200 nM in [8]. Besides, the result in assay [13] and in assay [26] was inactive.

In general, ΔTm refers to the change in melting temperature against a reference sample. In general, IC50 refers to the concentration at which inhibition is half-maximal.

These data come from ChEMBL document CHEMBL1136989, “Targeting human gastrointestinal stromal tumor cells with a quadruplex-binding small molecule” (J Med Chem, 2009).
